# Sampled rows, rich in hits. Any-hit rate of the full collection: about 3%.
# SR-BI uptake up: SR-BI HDL lipid transfer activation; CHO ldlA[mSR-BI] cells, DiI-HDL uptake fluorescence, 3 h; 100 = double the neutral-control signal; activation, % at 12.5 µM; actives 0.096% (n = 320,000); AID 504775;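 active = mean replicate activation of at least 60% and every replicate at or above 60%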;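 note: 0% = median plate neutral-control signal and 100% = twice that signal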
#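 System: CHO ldlA[mSR-BI] cells / Medium: HEPES-buffered (25 mM, pH 7.4) F12 plus 0.5% BSA / Probe or stimulus: labelled HDL, 10 µg/mL / Doses: single compound concentration, delivered by pin transfer / Schedule: 3 h, 37 °C / Measured by: DiI fluorescence, bottom read / Measure: cell-associated DiI fluorescence as measure of HDL uptake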
# TMEM16A act: mouse TMEM16A channel activation, primary screen | Q8BHY3 | HEK293 TMEM16A/YFP-H148Q/I152L, iodide quench fluorescence; hits give low values | B-score at 10 µM | actives 0.3% (n = 340,000) | AID 623877;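 active = fluorescence-ratio B-score plate-corrected deviation score at least 3 library SD below zero, with starting fluorescence score within 5 deviations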;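 note: channel opened by trigger with iodide after compound preincubation; score built on the fluorescence ratio of max minus min over baseline; more negative score means more quench and so TMEM16A activation or potentiation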
# DNA FID counter: counter-screen for HCV NS3 helicase inhibitors: DNA intercalator displacement. inhibition, % at 7.9 µM. DNA fluorescent intercalator displacement, fluorescence. actives 0.17% (n = 290,000); in the data active = inhibition above about 37%;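 note: 0% = vehicle and 100% = reference compound; higher means more ethidium bromide displaced from hairpin DNA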
# SR-BI DiI inh: blocks mouse SR-BI lipid uptake from DiI-HDL | Q61009 | ldlA[mSR-BI] CHO cells, DiI-HDL uptake fluorescence, 3 h | inhibition, % at 12.5 µM | actives 0.96% (n = 320,000) | AID 488896;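 active = mean replicate inhibition of at least 70% and a set share of replicates each scoring 70 or more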;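 note: 0% = median of neutral control wells and 100% = median of positive control wells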
# Kir21 block: blocks the mouse Kir2.1 inward-rectifier potassium channel | AID 1672 | B-score at 10 µM | HEK293-Kir2.1, FluxOR thallium flux fluorescence; hits give low values | actives 0.85% (n = 310,000);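 active = fluorescence ratio B-score at or below minus 3 SD of library scores, with starting-brightness B-score within 2 SD, cut at about -4.2 in these data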;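 note: channel flux triggered by added potassium and thallium sulfate stimulus; B-score of peak minus minimum fluorescence over baseline after thallium stimulus; more negative B-score means stronger Kir2.1 block with less thallium influx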
# ANO1 block: inhibitors of mouse TMEM16A calcium-activated chloride channel | actives 1.2% (n = 310,000) | Q8BHY3 | normalized B-score (activity score, 25-100; higher = stronger inhibition) at 10 µM | HEK293 TMEM16A/YFP iodide influx fluorescence, ionomycin | AID 588511;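 active = ratio plate-corrected score three or more library SD toward inhibition, starting fluorescence score within five deviations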;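 note: score derived from kinetic fluorescence span divided by baseline fluorescence per well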
# * marks the source's active call; other numbers are inactive results; i = inactive; . = not tested or not shown.
SMILES,SR-BI uptake up,TMEM16A act,DNA FID counter,SR-BI DiI inh,Kir21 block,ANO1 block
COc1cc(/C=C(/C#N)c2nc3ccccc3[nH]2)ccc1OC(=O)c1ccco1,-33,-4.8*,-16,33,-0.14,i
Cc1ccc(S(=O)(=O)NCc2c(-c3ccccc3)noc2C)cc1,1,i,-7,-1,-4.3*,i
COc1ccc2[nH]c(=O)c(CN(Cc3ccco3)C(c3nnnn3Cc3ccccc3)C(C)C)cc2c1 (stereo unspecified),-1,i,-11,1,-0.39,i
Cc1ccc(/C=C/C(=O)Nc2ccc([N+](=O)[O-])cc2)o1,-75,i,5,75*,0.97,i
O=C(Oc1ccc(/C=N/O)cc1)c1ccccc1,20,i,-4,-20,-5.6*,i
CCOC(=O)CSc1nc(N2CCOCC2)c2c(c1C#N)CC(C)(C)OC2,416*,i,-26,-416,0.18,i
c1csc(C2Nc3ccccc3-c3nc4ccccc4n32)c1 (stereo unspecified),-17,i,0,17,-4.5*,i
COc1cc(/C=C2\NC(=S)N(C)C2=O)ccc1OCc1ccccc1F,-77,i,-20,77*,-1.3,i
Cc1cc2cc(CN(Cc3ccc4c(c3)OCO4)C(=O)c3cnccn3)c3nnnn3c2cc1C,10,i,0,-10,0.73,i
CCOC(=O)C1=C(CN2CCC(C)CC2)NC(=O)NC1c1ccc(Cl)cc1 (stereo unspecified),-78,i,3,78*,1.8,i
Cc1ccc(-n2[nH]c(C)c(/C=N/Nc3ccc([N+](=O)[O-])cc3[N+](=O)[O-])c2=O)cc1,-42,i,4,42,0.1,100*
Cc1cc(C(=O)CSc2nnc(-c3cccc(F)c3)n2N)c(C)n1Cc1ccc2c(c1)OCO2,-18,i,-13,18,1,100*
C=CC(C)(C)c1c2occc2c(O)c2ccc(=O)oc12,17,i,.,-17,.,.
O=C1CCN(CC2CCCCC2)C=C1C(=O)c1ccccc1,10,.,.,-10,.,.
Cc1ccc(-c2nnc(Oc3ccc(NC(=O)c4ccccc4)cc3)c3ccccc23)cc1,169*,i,-4,-169,-1.1,i
CCOc1ccc(NC(=O)CN(C)C(=O)c2ccc(N3CCOCC3)c([N+](=O)[O-])c2)cc1OCC,-51,i,-30,51,0.4,i
COc1ccc(S(=O)(=O)Nc2cc3c4c(c2)CCN4C(=O)CC3)cc1,17,i,.,-17,-1.1,i
CCOC(=O)Cn1c(=N)n(CCOc2ccc3ccccc3c2)c2ccccc21,-3,i,10,3,-11*,i
COc1ccc(CCNC(=O)c2cccn2C)cc1,51,i,-6,-51,-1.3,i
Cc1ccc(S(=O)(=O)Nc2nc(-c3ccc(F)cc3)cs2)cc1,.,i,-39,.,0.71,i
O=C(COC(=O)Cc1ccc(Br)cc1)NCc1ccc2c(c1)OCO2,37,i,.,-37,.,.
COc1cc(NC(=O)c2ccccc2[N+](=O)[O-])ccc1NC(=O)c1cc2ccccc2o1,-77,i,.,77*,0.7,i
Cn1c(CC(=O)NNC(=O)c2ccc(Cl)nc2)nc2ccccc21,-21,i,.,21,.,.
O=C(Nc1ccc(Cl)cc1)C1CCCN(c2cnccn2)C1 (stereo unspecified),8,i,-15,-8,1,i
O=S(=O)(c1ccccc1)N1CCN=C1SCc1ccc(Cl)c(Cl)c1,-11,i,1,11,-0.45,i
SMILES,SR-BI uptake up,TMEM16A act,DNA FID counter,SR-BI DiI inh,Kir21 block,ANO1 block
CC(C)[C@H](NC(=O)c1ccc(F)cc1)C(=O)N(C)Cc1cccs1,-3,i,.,3,.,.
CC(=O)Nc1ccc(-c2c(C)cc3oc(=O)cc(-c4ccccc4)c3c2C)cc1,-67,i,.,67,.,.
COC(=O)c1cc(NC(C)=O)ccc1N1CCOCC1,-10,i,-4,10,0.14,i
O=C1CCc2cc(S(=O)(=O)Nc3ccccc3F)ccc2N1,7,i,.,-7,.,.
Cc1cc(N2CCN(C)CC2)nc2ccc(NC(=S)NCCN3CCc4ccccc4C3)cc12,.,i,38*,.,-4.7*,i
CCN(CC)CCNC(=O)c1ccc2c(c1NCCO)C(=O)c1ccccc1C2=O,.,.,42*,.,-0.84,i
COc1ccccc1OCCn1cc(/C=N/NC(=O)c2ccncc2)c2ccccc21,-35,i,-32,35,1.4,i
CCCCNc1c(-c2ccc(SC3CCCCC3)c(OC)c2)nc2ccc(Cl)cn12,-75,i,.,75*,1.5,i
CC(Oc1ccc(F)cc1)C(=O)Nc1cccc(-c2nn[nH]n2)c1 (stereo unspecified),10,i,-19,-10,-0.31,i
CC(C)(C)OC(=O)N(Cc1ccccc1)Cc1cccc(OCc2cccc(NC(=O)c3ccccc3)c2)c1,-73,.,.,73*,.,.
Cc1cc(C)cc(N(CC(=O)NCC2CCCO2)C(=O)CCC(=O)Nc2nccs2)c1 (stereo unspecified),34,i,-36,-34,-0.98,i
Cn1nnnc1SCCNC(=O)C1CCC(=O)N(Cc2ccccc2F)C1 (stereo unspecified),72*,i,-6,-72,-0.18,i

# From PubChem BioAssay
